# Screening data as filed in PubChem.
# Sampled rows, rich in hits. Any-hit rate of the full collection: about 3.7%.
# TAAR1 antagonist – antagonists of human TAAR1 | Q96RJ0 | CHO RD-HGA16 TAAR1, Fluo-8 calcium fluorescence, antagonist | inhibition, % at 3 µM | 360,000 compounds, 1.5% hits;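 active means inhibition above a per-plate cutoff, the mean inhibition of test compounds on that plate plus 3 SD, cut at about 49% in these data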;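 further: 0% = DMSO plus EC80 beta-PEA response and 100% = DMSO alone without agonist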
# Target sequence (Q96RJ0 whole entry, looked up): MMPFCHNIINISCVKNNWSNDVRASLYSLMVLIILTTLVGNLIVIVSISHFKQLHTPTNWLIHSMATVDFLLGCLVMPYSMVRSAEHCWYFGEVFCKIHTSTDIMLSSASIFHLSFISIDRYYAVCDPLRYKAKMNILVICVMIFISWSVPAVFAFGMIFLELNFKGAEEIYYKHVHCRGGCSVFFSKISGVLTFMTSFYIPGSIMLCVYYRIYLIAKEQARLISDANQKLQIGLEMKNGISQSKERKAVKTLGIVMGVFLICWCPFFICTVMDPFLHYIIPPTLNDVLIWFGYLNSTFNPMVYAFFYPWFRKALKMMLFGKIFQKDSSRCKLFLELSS
#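 Material: RD-HGA16 CHO cells with stable hTAAR1 and Gα16; Dosing: single nominal final test compound concentration of 3 µM; Schedule: seeding 17-24 h prior, 75-min 37 °C, 30-min RT dye loading; Detection: kinetic Fluo-8 calcium fluorescence measurement; Measure: % inhibition from peak post-agonist over basal fluorescence ratio; Benchmarks: vehicle and agonist controls.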
# TAAR1 ag – human TAAR1 agonism; 360,000 compounds, 0.99% hits; activation, % at 3 µM; Q96RJ0; CHO RD-HGA16 TAAR1, Fluo-8 calcium fluorescence; vehicle wells 0%, saturating PEA agonist 100%; AID 624467;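 active means activation above the mean activation of all test compounds in the run plus 3 SD, cut at about 38% in these data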
#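 Benchmarks: low control DMSO, high control PEA (EC100); System: CHO RD-HGA16 cells carrying human TAAR1 plus Gα16; Detection: Fluo-8 fluorescence, 5 s baseline then 140 s kinetic read; Schedule: 17-24 h plating, Fluo-8 75 min 37 °C, 30 min RT; Read-out basis: % activation from peak over basal fluorescence ratio, DMSO-to-PEA scaled.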
# rCAG binder – binds r(CAG) RNA repeats. r(CAG) RNA repeat, TO-PRO-1 dye displacement fluorescence. inhibition, % at 3 µM. 370,000 compounds, 1.3% hits. AID 651821;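 active means inhibition above the plate cutoff, the mean of all test compounds on that plate plus 3 SD, cut at about 35% in these data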;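 further: 0% = DMSO alone and 100% = 100 µM mitoxantrone as full dye displacement; higher means more dye released from RNA so lower well fluorescence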
# HCV core dimer – blocks dimerization of HCV core protein; inhibition, % at 5 µM; 300,000 compounds, 0.33% hits; TR-FRET GST/Flag-core106 dimerization, 1536-well;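 active means inhibition above the mean of all tested compounds plus 3 SD, set per screening campaign, cut at about 45% in these data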
#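 Assay system: Tagged HCV core106 pair (GST and Flag) | Buffer or medium: KF-containing HEPES buffer, pH 7.45, DTT, CHAPS, BSA | Also added: Eu donor and XL665 acceptor anti-tag antibodies | Dosing: One concentration, 5 µM, in 0.5% DMSO | Timing: 4 h at 22.5 °C | Technique: TR-FRET 671 and 617 nm emission | Repeats: Singlicate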
# HCV NS3 hel inh – HCV NS3 helicase inhibition | 290,000 compounds, 0.56% hits | inhibition, % at 10.9 µM | NS3 helicase DNA unwinding, Cy5 molecular beacon fluorescence;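 active means inhibition above the mean of all tested compounds plus 3 SD, set per campaign, cut at about 35% in these data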;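 further: 0% = DMSO wells and 100% = thioflavine S control wells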
#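 System: Hepatitis C virus NS3 helicase domain fragment enzyme | Reagent: Annealed dual-labelled DNA beacon duplex, ATP-started | Compound dosing: 10.9 µM single point, 0.8% DMSO | Incubation: 1 h reaction at 25 °C, ATP-initiated | Technique: Cy5 fluorescence | Evaluation: Percent inhibition from t60/t0 fluorescence ratio | Benchmarks: Low DMSO, high thioflavine S at 110 µM | Replication: Singlicate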
# TAAR1 ag confirm – confirmation of human TAAR1 agonists. shares compounds with TAAR1 ag. activation, % at 3 µM. CHO RD-HGA16 TAAR1, Fluo-8 calcium fluorescence; scaled: DMSO 0%, maximal phenethylamine 100%. 2,400 compounds, 82% hits;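 active means activation above a cutoff set at the run's mean compound activation plus 3 SD, cut at about 39% in these data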
# Ga16 ag counter – nonselective agonist in parental cells, TAAR1 agonist counter-screen; shares compounds with TAAR1 ag; CHO-Ga16 parental, Fluo-8 calcium fluorescence; normalized to maximal ATP response, DMSO zero; activation, % at 3 µM; 2,400 compounds, 50% hits;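 active means activation above the run cutoff, the mean activation over all tested wells plus 3 SD, cut at about 12% in these data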;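 further: 0% = DMSO wells and 100% = maximal ATP response on the peak over basal ratio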
# TAAR1 desens – counter-screen for human TAAR1 agonists: agonists that desensitize TAAR1; AID 651951; CHO RD-HGA16 hTAAR1, Fluo-8 calcium, beta-PEA response inhibition; 2,400 compounds, 46% hits; inhibition, % at 3 µM; shares compounds with TAAR1 ag;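 active means inhibition above the run cutoff, the mean inhibition of all test compounds plus 3 SD, cut at about 49% in these data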;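 further: beta-PEA stimulus applied at its EC80; loss of beta-PEA calcium signal after compound pretreatment read as receptor desensitization; 0% = DMSO with beta-PEA at EC80 and 100% = DMSO alone without agonist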
# Ga16 antag count – counter-screen for TAAR1 agonists: nonselective Ga16 antagonists; shares compounds with TAAR1 ag; CHO-Ga16 ATP-induced calcium, Fluo-8 fluorescence; inhibition, % at 3 µM; 2,400 compounds, 39% hits; AID 651952;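 active means inhibition above the plate's mean compound inhibition plus 3 SD, computed per plate, cut at about 22% in these data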;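 further: 0% = EC80 ATP with DMSO and 100% = DMSO wells without ATP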
# * = called active by the depositor; . = not tested or not shown; ! = not confirmed by another sample.
SMILES,TAAR1 antagonist,TAAR1 ag,rCAG binder,HCV core dimer,HCV NS3 hel inh,TAAR1 ag confirm,Ga16 ag counter,TAAR1 desens,Ga16 antag count
COc1ccc(Nc2nc(N)nc(CN3CCc4ccccc4C3)n2)cc1,-8,44*,6,-3,-55,88*,4,27,2
O=C(N/N=C/c1ccco1)c1cc(-c2ccc3ccccc3c2)n[nH]1,71*,48*,26,12,1,67*,53*,96*,88*
Nc1[nH]c(C(=O)c2ccccc2)c(-c2ccc3ccccc3c2)c1C(=O)NCc1ccc(-c2ccccc2)cc1,-41,2,25,.,.,.,.,.,.
Cc1cc(C(C)(C)CC(C)(C)C)ccc1OCCOCC[N+](C)(C)Cc1ccccc1,75*,81*,10,-24,.,69*,66*,45,67*
Cc1ccc(-c2nnc(SCC(=O)Nc3ccc4c(c3)OCCO4)n2-c2ccc(C)cc2)cc1,.,.,9,.,.,.,.,.,.
COc1cc(NC(=O)c2ccccc2)c(C)cc1NC(=O)CSc1nnc(COc2ccccc2)n1Cc1ccco1,.,.,6,.,.,.,.,.,.
Cc1ccc(NS(=O)(=O)c2ccc(C(=O)NCC(c3ccco3)N(C)C)cc2)cc1 (stereo not drawn),54*,105*,1,8,-19,108*,49*,65*,33*
COC(=O)[C@]12C[C@H](CC(=O)N3CCCC3)C(=O)N(CCc3ccc(OC)c(OC)c3)C1=C[C@H](C1CCCC1)O[C@@H]2C,.,.,1,.,.,.,.,.,.
CCCCCCCCN1C(=O)[C@@H](CC(=O)NCCc2ccccc2OC)C[C@@]2(C(=O)OC)C1=C[C@H](C1CCCC1)O[C@@H]2C,28,62*,1,.,.,72*,3,64*,9
COc1ccc(CN2CCC(CNC(=O)NCc3ccccc3)CC2)cc1,.,.,3,.,.,.,.,.,.
Cc1ccccc1NC(=O)CC1SC(=O)N(c2ccccc2)C1=O (stereo not drawn),-7,50*,26,-3,8,17,2,14,11
Cc1cc([N+](=O)[O-])nn1CC(=O)N1CCc2ccccc2C1,-2,61*,4,3,6,45*,8,12,5
COc1ccc(C(=O)NC(=S)NNC(=O)c2ccc(C)cc2)cc1,106*,170*,16,-4,.,157*,124*,105*,70*
Cc1nccn1CC(=O)N/N=C/c1ccccc1O,-15,59*,1,0,1,63*,3,12,2
COc1ccc(Cn2cc(COC(=O)N3CCOCC3)nn2)cc1,.,.,2,.,.,.,.,.,.
CC(C)Cc1ccc(C(C)C(=O)Nc2cccnc2)cc1 (stereo not drawn),63*,84*,-4,-4,-9,126*,65*,79*,43*
Cc1nc2cc(C(=O)N3CCN(C(=O)OCc4ccccc4)CC3)ccc2n1C1CCCC1,.,.,0,.,.,.,.,.,.
CCCCCCCCCCCCCCCC[n+]1ccccc1,73*,52*!,7,.,.,32,4,37,17
COc1cccc(/C=C2\CC3(OC(=O)C4CCCCC4)CCCN2C3)c1 (stereo not drawn),.,.,2,.,.,.,.,.,.
COC(=O)[C@]12C[C@H](CC(=O)N3CCSCC3)C(=O)N(Cc3ccc(Cl)cc3Cl)C1=C[C@H](COCc1ccccc1)O[C@@H]2C,.,.,6,.,.,.,.,.,.
COc1cccc(Nc2nc(C(N)Cc3ccc(C(F)(F)F)cc3)cs2)n1 (stereo not drawn),28,60*,15,.,.,52*,38*,54*,59*
COC(=O)[C@]12C[C@H](CC(=O)N3CCN(C(=O)c4ccco4)CC3)C(=O)N(Cc3ccc(Cl)cc3Cl)C1=C[C@H](C(C)(C)C)O[C@@H]2C,.,.,10,.,.,.,.,.,.
